# Measurements published in ChEMBL document CHEMBL4346672, “Antimicrobial and KPC/AmpC inhibitory activity of functionalized benzosiloxaboroles” (Eur J Med Chem, 2019).
# Active and inactive are the calls of the source. The rule behind the calls is not given here.
# Legend:
# Enterococcus faecalis [1] = experiment: Antibacterial activity against Enterococcus faecalis ATCC 29212 assessed as diameter of zone inhibition measured after 18 hrs by CLSI disc diffusion method; format: functional
# How it was run: (§1)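 Disc diffusion on Mueller-Hinton II agar. Compounds dissolved in DMSO. Strains stored at -80 °C and subcultured twice on tryptic soy agar before testing. Inhibition zones read after 35 °C, 18 h.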
# [2] = system: Bordetella bronchiseptica; experiment: Antibacterial activity against Bordetella bronchiseptica ATCC 4617 measured after 18 hrs by CLSI broth dilution method; format: functional; details: ATCC 4617, 18 h
# How it was run: (§2)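 Broth MIC in Mueller-Hinton II broth following CLSI, compounds dissolved in DMSO. Strains subcultured twice on tryptic soy agar before testing. Growth read after 35 °C, 18 h.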
# [3] = system: Bordetella bronchiseptica; experiment: Antibacterial activity against Bordetella bronchiseptica ATCC 4617 assessed as diameter of zone inhibition measured after 18 hrs by CLSI disc diffusion method; format: functional; how it was run: as §1
# Candida parapsilosis [4] = experiment: Antifungal activity against Candida parapsilosis ATCC 22019 assessed as diameter of zone inhibition incubated for 24 hrs by CLSI disc diffusion method; format: functional
# How it was run: (§3)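 Yeast disc diffusion on Mueller-Hinton agar supplemented with 2% glucose and 0.5 mg/L methylene blue. Compounds in DMSO. Yeasts subcultured on Sabouraud dextrose agar before testing. Zones read after 35 °C, 24 h.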
# Saccharomyces cerevisiae [5] = experiment: Antifungal activity against Saccharomyces cerevisiae ATCC 9763 diameter of zone inhibition incubated for 24 hrs by CLSI disc diffusion method; format: functional
# How it was run: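 Disc-diffusion run on Mueller-Hinton II agar with 2% glucose and 0.5 mg/L methylene blue, using compounds in DMSO. Yeast was precultured on Sabouraud dextrose agar (24–48 h, 30 °C). Zones read after 24 h at 35 °C.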
# Proteus mirabilis [6] = experiment: Antibacterial activity against Proteus mirabilis ATCC 12453 measured after 18 hrs by CLSI broth dilution method; format: functional; details: ATCC 12453, 18 h; how it was run: as §2
# Candida parapsilosis [7] = experiment: Antifungal activity against Candida parapsilosis ATCC 22019 assessed as decrease in fungal cell growth at 0.78 to 12.5 mg/L incubated for 24 hrs by CLSI broth dilution method; format: functional; details: Lodderomyces parapsilosis, ATCC 22019, 24 h
# How it was run: (§4)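 Yeast broth dilution in RPMI 1640 with 2% glucose, compounds in DMSO. Yeasts pre-grown on Sabouraud dextrose agar. Growth read after 35 °C, 24 h.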
# Candida albicans [8] = experiment: Antifungal activity against Candida albicans ATCC 90028 assessed as diameter of zone inhibition incubated for 24 hrs by CLSI disc diffusion method; format: functional; how it was run: as §3
# Staphylococcus aureus [9] = experiment: Antibacterial activity against Staphylococcus aureus ATCC 6538P measured after 18 hrs by CLSI broth dilution method; format: functional; how it was run: as §2
# [10] = system: Staphylococcus epidermidis; experiment: Antibacterial activity against Staphylococcus epidermidis ATCC 12228 assessed as diameter of zone inhibition measured after 18 hrs by CLSI disc diffusion method; format: functional; how it was run: as §1
# Burkholderia cepacia = experiment: Antibacterial activity against Burkholderia cepacia ATCC 25416 assessed as diameter of zone inhibition measured after 18 hrs by CLSI disc diffusion method; format: functional; how it was run: as §1
# Candida albicans [11] = experiment: Antifungal activity against Candida albicans ATCC 90028 assessed as decrease in fungal cell growth at 0.78 to 12.5 mg/L incubated for 24 hrs by CLSI broth dilution method; format: functional; details: ATCC 90028, 24 h; how it was run: as §4
# [12] = system: Stenotrophomonas maltophilia; experiment: Antibacterial activity against Stenotrophomonas maltophilia ATCC 13637 assessed as diameter of zone inhibition measured after 18 hrs by CLSI disc diffusion method; format: functional; how it was run: as §1
# Enterobacter cloacae [13] = experiment: Antibacterial activity against Enterobacter cloacae DSM 6234 assessed as diameter of zone inhibition measured after 18 hrs by CLSI disc diffusion method; format: functional; how it was run: as §1
# Enterococcus faecalis [14] = experiment: Antibacterial activity against Enterococcus faecalis ATCC 29212 measured after 18 hrs by CLSI broth dilution method; format: functional; details: ATCC 29212, 18 h; how it was run: as §2
# Serratia marcescens [15] = details: ATCC 13880
# Acinetobacter baumannii [16] = experiment: Antibacterial activity against Acinetobacter baumannii ATCC 19606 measured after 18 hrs by CLSI broth dilution method; format: functional; details: ATCC 19606, 18 h; how it was run: as §2
# Pichia kudriavzevii [17] = experiment: Antifungal activity against Candida krusei ATCC 6258 assessed as diameter of zone inhibition incubated for 24 hrs by CLSI disc diffusion method; format: functional; how it was run: as §3
# Pichia kudriavzevii [18] = experiment: Antifungal activity against Candida krusei ATCC 6258 assessed as decrease in fungal cell growth at 0.78 to 12.5 mg/L incubated for 24 hrs by CLSI broth dilution method; format: functional; details: ATCC 6258, 24 h; how it was run: as §4
# Serratia marcescens [19] = experiment: Antibacterial activity against Serratia marcescens ATCC 13880 assessed as fold reduction of MIC in presence of efflux pump inhibitor PAbetaN incubated for 18 hrs by broth microdilution method; format: functional
# How it was run: (§5)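 MICs determined with and without PAβN at 50 mg/L in Mueller-Hinton broth containing 1 mM MgSO₄. 2-fold serial dilutions per CLSI. Fold change taken from the paired MICs after 35 °C, 18 h.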
# Staphylococcus aureus [20] = experiment: Antibacterial activity against Staphylococcus aureus ATCC 6538P assessed as diameter of zone inhibition measured after 18 hrs by CLSI disc diffusion method; format: functional; how it was run: as §1
# [21] = Dissociation constant, pKa1 of compound in 0.1 M NaOH by potentiometric analysis; format: physicochemical
# Klebsiella pneumoniae [22] = details: ATCC 13883
# Saccharomyces cerevisiae [23] = experiment: Antifungal activity against Saccharomyces cerevisiae ATCC 9763 assessed as decrease in fungal cell growth at 0.78 to 12.5 mg/L incubated for 24 hrs by CLSI broth dilution method; format: functional; details: ATCC 9763, 24 h
# How it was run: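 Yeast strain subcultured on Sabouraud dextrose agar for 24–48 h at 30 °C before testing. Compounds dissolved in DMSO.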
# [24] = system: Staphylococcus epidermidis; experiment: Antibacterial activity against Staphylococcus epidermidis ATCC 12228 measured after 18 hrs by CLSI broth dilution method; format: functional; details: ATCC 12228, 18 h; how it was run: as §2
# Acinetobacter baumannii [25] = experiment: Antibacterial activity against Acinetobacter baumannii ATCC 19606 assessed as fold reduction of MIC in presence of efflux pump inhibitor PAbetaN incubated for 18 hrs by broth microdilution method; format: functional; how it was run: as §5
# Enterobacter cloacae [26] = experiment: Antibacterial activity against Enterobacter cloacae DSM 6234 measured after 18 hrs by CLSI broth dilution method; format: functional; details: DSM 6234, 18 h; how it was run: as §2
# Candida tropicalis [27] = experiment: Antifungal activity against Candida tropicalis IBA 171 assessed as diameter of zone inhibition incubated for 24 hrs by CLSI disc diffusion method; format: functional; how it was run: as §3
# Klebsiella pneumoniae [28] = experiment: Antibacterial activity against Klebsiella pneumoniae ATCC 13883 measured after 18 hrs by CLSI broth dilution method; format: functional; details: ATCC 13883, 18 h; how it was run: as §2
# Candida tropicalis [29] = experiment: Antifungal activity against Candida tropicalis IBA 171 assessed as decrease in fungal cell growth at 0.78 to 12.5 mg/L incubated for 24 hrs by CLSI broth dilution method; format: functional; details: IBA 171, 24 h; how it was run: as §4
# Proteus mirabilis [30] = experiment: Antibacterial activity against Proteus mirabilis ATCC 12453 assessed as diameter of zone inhibition measured after 18 hrs by CLSI disc diffusion method; format: functional; how it was run: as §1
# Escherichia coli = experiment: Antibacterial activity against Escherichia coli ATCC 25922 measured after 18 hrs by CLSI broth dilution method; format: functional; details: ATCC 25922, 18 h; how it was run: as §2
# Pseudomonas aeruginosa = experiment: Antibacterial activity against Pseudomonas aeruginosa ATCC 27853 assessed as diameter of zone inhibition measured after 18 hrs by CLSI disc diffusion method; format: functional, organism-based; how it was run: as §1
structure (smiles),measurement,setting,value
C[Si]1(C)OB(O)c2cc(F)c(C=O)c(F)c21,diameter of the inhibition zone (DIZ),Enterococcus faecalis [1],inactive
same,MIC,[2],> 400 µg/mL
same,diameter of the inhibition zone (DIZ),[3],inactive
same,diameter of the inhibition zone (DIZ),Candida parapsilosis [4],inactive
same,diameter of the inhibition zone (DIZ),Saccharomyces cerevisiae [5],inactive
same,MIC,Proteus mirabilis [6],> 400 µg/mL
same,MIC,Candida parapsilosis [7],25 µg/mL
same,diameter of the inhibition zone (DIZ),Candida albicans [8],inactive
same,MIC,Staphylococcus aureus [9],200 µg/mL
same,diameter of the inhibition zone (DIZ),[10],22 mm
same,diameter of the inhibition zone (DIZ),Burkholderia cepacia,inactive
same,MIC,Candida albicans [11],> 400 µg/mL
same,diameter of the inhibition zone (DIZ),[12],11 mm
same,diameter of the inhibition zone (DIZ),Enterobacter cloacae [13],inactive
same,MIC,Enterococcus faecalis [14],400 µg/mL
same,DIZ,Serratia marcescens [15],inactive
same,MIC,Acinetobacter baumannii [16],> 400 µg/mL
same,diameter of the inhibition zone (DIZ),Pichia kudriavzevii [17],inactive
same,MIC,Pichia kudriavzevii [18],25 µg/mL
same,fold change (FC),Serratia marcescens [19],4
same,diameter of the inhibition zone (DIZ),Staphylococcus aureus [20],21 mm
same,pKa,[21],4.9
same,DIZ,Klebsiella pneumoniae [22],inactive
same,MIC,Saccharomyces cerevisiae [23],50 µg/mL
same,MIC,[24],100 µg/mL
same,fold change (FC),Acinetobacter baumannii [25],4
same,MIC,Enterobacter cloacae [26],> 400 µg/mL
same,diameter of the inhibition zone (DIZ),Candida tropicalis [27],inactive
same,MIC,Klebsiella pneumoniae [28],> 400 µg/mL
same,MIC,Candida tropicalis [29],100 µg/mL
same,diameter of the inhibition zone (DIZ),Proteus mirabilis [30],inactive
same,MIC,Escherichia coli,> 400 µg/mL
same,diameter of the inhibition zone (DIZ),Pseudomonas aeruginosa,inactive
